From PubChem BioAssay
STEP inh: inhibitors of human striatal-enriched phosphatase STEP; P54829; recombinant STEP, OMFP fluorogenic substrate, fluorescence; inhibition, % at 20 µM; 360,000 tested, 0.25% active;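 active = inhibition at 20 µM, scaled per plate between control wells, above about 37%, limit read from the data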;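 also: 0% = DMSO with enzyme and substrate and 100% = substrate only without enzyme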
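Material: STEP (striatal-enriched tyrosine phosphatase) enzyme, cell-free; Compound dosing: 20 µM single dose in 1% DMSO; Technique: fluorescence read at 480 nm ex / 540 nm em; Times: reaction 20 min, ambient temperature; Medium: 50 mM Bis-Tris pH 6.0 with 2.5 mM DTT and 0.005% Tween 20; Also added: OMFP at 25 µM.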
DNMT1 block: inhibitors of human DNMT1 | P26358 | DNMT1 molecular beacon, Hinp1I cleavage, fluorescence | inhibition (reported as % activation of signal), % at 10 µM | 360,000 tested, 0.83% active | AID 588458; in the data active = inhibition above about 50%
CSN inh: blocks human CSN-mediated cullin deneddylation; inhibition, % at 12.5 µM; Q92905; Purified CSN, SCF-Nedd8-OG deneddylation, fluorescence polarization; 360,000 tested, 0.38% active;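 active = pattern-corrected inhibition above about 35%, with an unprinted fluorescence ratio check between 0.5 and 1.5, limit read from the data, passing the limit was not always enough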;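 also: 0% = enzyme with substrate and 100% = substrate without enzyme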
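Schedule: reaction 90 min, room temperature / Assay system: HEK293T-derived human Csn5 enzyme / Input: Csn5 at 0.24 nM final / Measure: inhibition of Csn5 cleavage, % / Control set: substrate-only high control, full reaction low control / Technique: fluorescence polarization of the substrate / Buffer or medium: Tris/NaCl/DTT buffer, pH 7.5 / Reagent: SCFSkp2-Nedd8OG substrate at 10 nM final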
Scp-1 inhibitor: inhibitors of human Scp-1 phosphatase | Q9GZU7 | Recombinant Scp1, phosphopeptide, malachite green phosphate absorbance | inhibition, % at 20 µM | 340,000 tested, 0.88% active | AID 493091;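 active = inhibition above about 50% at 20 µM, limit read from the data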;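 also: plate controls were DMSO wells with enzyme for no effect and wells lacking enzyme for full effect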
Target sequence (Q9GZU7 76-261 limits assumed): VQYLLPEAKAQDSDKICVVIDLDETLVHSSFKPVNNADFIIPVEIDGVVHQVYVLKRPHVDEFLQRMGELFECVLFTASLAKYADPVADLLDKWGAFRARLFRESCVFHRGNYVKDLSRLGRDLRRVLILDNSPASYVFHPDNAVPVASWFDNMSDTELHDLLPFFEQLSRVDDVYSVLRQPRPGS
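Test system: SCP-1 phosphatase catalytic domain, residues 76-261; measured by: colorimetric phosphate reagent with accelerator and stabiliser, absorbance at 630 nm; timing: enzyme reaction 45 min at room temperature, colour 5 min, stabilisation 30 min; also added: Phosphorylated 17-residue peptide substrate; compound dosing: one concentration, 20 µM, with 1.0% DMSO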
SUMO1-SIM PPI: modulators of human SUMO1-mediated protein-protein interactions. SUMO1 binding to a labelled peptide, TR-FRET, 1 h. P63165. inhibition, % at 20 µM. 360,000 tested, 0.33% active. AID 602429; in the data active = inhibition above about 37%
Target sequence (P63165 whole entry, looked up): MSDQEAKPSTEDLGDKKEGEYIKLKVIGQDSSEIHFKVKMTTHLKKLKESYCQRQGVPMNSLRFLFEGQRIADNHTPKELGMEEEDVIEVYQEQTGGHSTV
LMPTP inh: blocks human LMPTP phosphatase; recombinant LMPTP-A, OMFP fluorogenic substrate, fluorescence intensity; 360,000 tested, 0.22% active; inhibition, % at 20 µM;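 active = compounds that cut the enzyme signal by at least half of the control window in the single-dose screen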;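 also: plate controls were DMSO wells with enzyme plus substrate for no effect and substrate without enzyme for full effect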
Target sequence (P24666 whole entry, looked up): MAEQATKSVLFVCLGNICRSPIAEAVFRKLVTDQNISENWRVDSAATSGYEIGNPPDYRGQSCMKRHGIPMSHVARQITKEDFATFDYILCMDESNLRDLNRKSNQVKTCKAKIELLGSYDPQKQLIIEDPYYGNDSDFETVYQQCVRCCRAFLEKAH
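Test system – LMPTP-A phosphatase enzyme · Quantity – 0.625 nM LMPTP-A final · Reagent – OMFP substrate, 400 µM final · Dosing – one test concentration per compound, 20 µM, with 3% DMSO overall · Timing – 50 min enzyme reaction at room temperature, protected from light · Detection – fluorescence intensity · Controls – substrate-only low control, DMSO enzyme-plus-substrate high control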
Beacon interf DR: shows spectral interference in the DNMT1 beacon assay. AID 602382. IC50, µM. molecular beacon fluorescence, spectral interference counter-screen. shares compounds with DNMT1 block. 200 tested, under 10 active; call rule not given here
DNMT1 confirm: DNMT1 inhibition confirmation, single concentration | shares compounds with DNMT1 block | DNMT1 molecular beacon HinP1I cleavage, fluorescence | inhibition, % at 10 µM | 2,300 tested, 8% active | AID 602385;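 active = average inhibition of at least 30% in the single-concentration confirmation test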
DNMT1 interf: beacon fluorescence artifact counter-screen; shares compounds with DNMT1 block; DNMT1 molecular beacon spectral interference counterscreen, fluorescence 485/520; activation (fluorescence interference), % at 10 µM; 2,300 tested, 1% active; AID 602387;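 active = activation of at least 30% at 10 µM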;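 also: DNMT1 catalytic domain with a HinP1I cleavage step and a FAM/dabcyl DNA beacon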
* = called active by the depositor; nt = no result given. In the library only some 2% were active in any assay of this set; here they are far more common.

SMILES	STEP inh	DNMT1 block	CSN inh	Scp-1 inhibitor	SUMO1-SIM PPI	LMPTP inh	DNMT1 confirm	DNMT1 interf	others
C=C(C)Cn1c(C)cc(C)c(S(=O)(=O)c2cccc(C)c2)c1=O	1.4	3.8	-3.6	-3.1	-5.6	0.9	nt	nt
COC(=O)c1cc(Br)ccc1NC(=O)CCNC(=O)c1ccco1	1.6	1.2	-2.3	-3.0	5.0	0.8	nt	nt
O=C(NCc1cnn(-c2ccc(F)cc2)c1)C1CCC(=O)N(C2CC2)C1 (stereo not drawn)	0.5	0.4	-0.8	-5.5	4.3	-0.4	nt	nt
COCCn1cnnc1SCC(=O)Nc1sc2c(c1C#N)CCC2	-1.2	17.1	8.6	19.9	3.6	1.9	nt	nt
O=C1/C(=C\c2ccc(-c3ccccc3[N+](=O)[O-])o2)C(c2ccccc2)=NN1c1ccccc1	0.2	62.8*	0.2	-19.9	20.5	3.2	13.9	1.0
Cc1cccc(C)c1N=Cc1c(O)n(-c2nccs2)c(=O)c2ccccc12	0.4	-2.8	-7.1	3.3	-5.2	0.4	nt	nt
Cc1ccc(/C=c2\sc3nc(-c4ccco4)nn3c2=O)o1	71.6*	104.9*	43.3*	81.3*	44.2*	60.8*	0.0	-0.7
Cc1ccc(CNC(=O)c2nnn(CC(=O)Nc3cccc(C)c3C)c2N)cc1	0.4	61.5*	36.3*	-3.5	2.0	23.1	12.1	-2.9
NS(=O)(=O)c1ccc(N=Nc2ccc(=O)[nH]c2O)cc1	85.1*	100.1*	48.4	85.9*	21.7	15.9	30.0	-1.2	Beacon interf DR=>99
Fc1ccc(Nc2nc(-c3ccncc3)nc3ccccc23)cc1F	13.9	56.0*	8.3	-12.5	18.6	13.1	6.5	1.4
Cc1c(C)c2c(OCC(=O)Nc3cccnc3)cc3c(c2oc1=O)CCC(C)(C)O3	5.0	55.5*	10.9	-1.3	13.8	0.7	1.5	1.7
O=C(Nc1cccc(-c2cnc3ccccc3n2)c1)c1ccccc1	1.7	1.9	4.5	2.2	-3.1	0.3	nt	nt
Cc1ccc(-c2nc3ccccc3o2)cc1NC(=S)NC(=O)c1cccs1	1.1	55.0*	1.3	0.8	0.6	0.2	-0.3	-1.6
CCOc1cc(C#N)ccc1OCC(=O)NNC(=O)CC1CCS(=O)(=O)C1 (stereo not drawn)	2.9	76.7*	-3.6	-7.6	1.0	-0.3	-0.1	4.2
CCn1cnc2c1c(=O)n(Cc1cccc(Br)c1)c(=O)n2Cc1ccccc1	-0.1	68.5*	1.4	-9.7	5.6	2.1	9.0	9.9
CCN1C(=O)CCN(C2CCCC2)c2nc(Nc3ccc(C(=O)NC4CCN(C)CC4)cc3OC)ncc21	1.0	-0.7	-0.3	4.1	6.6	-0.2	nt	nt
Cc1ccc(S(=O)(=O)N2CCc3ccccc3C2CC(=O)O)cc1 (stereo not drawn)	-0.7	0.7	0.1	-4.1	-5.4	0.0	nt	nt
O=C(OCC(=O)N1CCCCCC1)c1cc(S(=O)(=O)N2CCOCC2)ccc1F	-0.8	1.4	0.1	nt	-1.0	-1.1	nt	nt
OC(CNCc1ccccc1)COCc1ccc(Cl)cc1 (stereo not drawn)	-3.2	0.8	-1.7	-14.6	-1.3	-0.4	nt	nt
O=C1C2C3C=CC(CC3)C2C(=O)N1/N=C/c1ccc(O)cc1 (stereo not drawn)	-0.6	15.8	5.2	-5.2	-1.8	-0.9	nt	nt
COc1ccc(N(Cc2cc3ccc(C)cc3[nH]c2=O)C(=O)c2ccco2)cc1	0.4	-3.2	3.8	-0.4	5.0	0.6	nt	nt
O=C(O)c1ccccc1C1=Nc2ccc(O)cc2Oc2cc(O)ccc21	-8.0	54.9*	-81.9	0.0	6.3	-1.7	39.1*	44.7*
N#Cc1c(SCC(=O)Nc2nncs2)sc2c(O)cc(=O)[nH]c12	38.0	70.8*	34.0	80.9*	31.8	3.6	3.1	-0.6
COC(=O)c1cc(S(=O)(=O)N2CCC(c3cc(OC)ccc3OC)C2)c[nH]1 (stereo not drawn)	-3.8	-5.3	0.9	-9.1	-0.5	0.6	nt	nt
CC(=O)Nc1ccc(NC(=O)c2c(-c3ccccc3Cl)noc2C)c(C)c1	-3.7	2.1	1.6	-4.2	2.4	-2.5	nt	nt
SMILES	STEP inh	DNMT1 block	CSN inh	Scp-1 inhibitor	SUMO1-SIM PPI	LMPTP inh	DNMT1 confirm	DNMT1 interf	others
CN(C)CC#Cc1cncc(C(=O)NNC(=O)Nc2ccc(Cl)cc2)c1	-1.7	-4.4	-3.3	-8.9	-2.4	-2.2	nt	nt
C[C@@H]1CN([C@@H](C)CO)C(=O)CCCn2nncc2CO[C@@H]1CN(C)C(=O)Nc1ccccc1C(F)(F)F	1.3	1.3	-0.9	nt	13.5	-0.6	nt	nt
COc1ccc(/C=N/Nc2ccc([N+](=O)[O-])cc2S(=O)(=O)N2CCN(C)CC2)cc1	-15.0	55.6*	34.5	2.4	5.5	-1.1	1.4	5.5
CC12CCC(=O)N1C(C(=O)Nc1nc3ccccc3s1)CS2 (stereo not drawn)	-0.4	2.2	-4.5	-7.6	3.4	0.2	nt	nt
CC(=O)NN1C(=O)/C(=C\c2ccc(Br)o2)SC1=S	17.1	81.3*	33.3	5.5	25.4	1.6	1.5	1.6
Cc1cc(C(=O)Nc2cc(C)on2)on1	-3.6	80.8*	0.7	-1.2	7.8	-0.3	5.9	0.8
OC(c1ccc(F)c(F)c1)c1nc(-c2ccoc2)cs1 (stereo not drawn)	1.1	-7.8	6.2	nt	8.5	0.3	nt	nt
CC(C)(C)c1ccc(C(=O)N/C(=C\c2ccco2)C(=O)O)cc1	1.8	6.0	-4.5	1.6	-5.3	0.4	nt	nt
CC[C@@H](NCCCn1ccc(NC(=O)OCc2ccccc2)nc1=O)c1ccccc1	-0.5	3.4	0.0	nt	-0.2	-1.9	nt	nt
COC(=O)C(=CC(=CN(C)C)C=C(C(=O)OC)C(=O)OC)C(=O)OC	-1.7	-1.0	-0.2	-1.2	-2.8	-0.9	nt	nt
CC(C)(CNC(=O)CC1C(=O)NCCN1Cc1cccc(F)c1F)N1CCOCC1 (stereo not drawn)	-3.7	1.4	-0.9	-7.4	-7.2	-1.9	nt	nt
O=c1c(Cl)c(N/N=C/c2ccc(Cl)cc2)cnn1-c1ccccc1	3.1	80.0*	27.5	19.5	-1.0	54.2*	5.0	2.5
CC1=CN2C(=N)/C(=C/c3ccco3)C(=O)N=C2S1	-3.6	5.5	-2.4	6.5	-17.4	0.9	nt	nt
Cn1c(=O)c(=O)n(C)c2cc(S(=O)(=O)CCC(=O)Nc3ccc(C(F)(F)F)cc3)ccc21	-2.3	4.0	-0.9	1.8	-0.7	-1.2	nt	nt
O=C(Nc1ccccc1)Nc1ncc([N+](=O)[O-])s1	2.6	-4.9	-4.3	-8.7	-28.6	2.1	nt	nt
